Laboratory results from ChEMBL document CHEMBL1137701, “Synthesis, characterization and antimicrobial activity of Co(II), Zn(II) and Cd(II) complexes with N-benzyloxycarbonyl-S-phenylalanine” (2009).
≈ marks a conversion by molar mass, not a printed value.

What was measured:
Assay type in all cases: functional
Pseudomonas aeruginosa [1] = assay: Antibacterial activity against Pseudomonas aeruginosa ATCC 27853 at 10 ug/disk after 24 hrs by agar diffusion method; settings: ATCC 27853, 24 h, read-out: IZ
Summary of the method: (§1)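 Reference antibiotic discs (ampicillin or amikacin) placed on 4-mm Mueller-Hinton agar inoculated to semiconfluent growth from 2×10^6 CFU/ml suspensions. Incubation 24 h at 37 °C, then inhibition zone diameter read in mm. Triplicate, averaged; done per NCCLS 1993 disc standard.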

Staphylococcus aureus [2] = assay: Antibacterial activity against Staphylococcus aureus ATCC 25923 at 10 ug/disk after 24 hrs by agar diffusion method; settings: ATCC 25923, 24 h, read-out: IZ; summary of the method: as §1
Micrococcus luteus [3] = assay: Antibacterial activity against Micrococcus luteus ATCC 10240 at 10 ug/disk after 24 hrs by agar diffusion method; settings: ATCC 10240, 24 h, read-out: IZ; summary of the method: as §1
Escherichia coli [4] = assay: Antibacterial activity against Escherichia coli ATCC 25922 after 24 hrs by broth microdilution method; settings: ATCC 25922, 24 h
Summary of the method: (§2)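 Broth microdilution in Mueller-Hinton broth, run to NCCLS (2001). Overnight cultures were set to 2×10^6 CFU/ml final per well. Compounds were dissolved in 1% DMSO and tested as two-fold serial dilutions. TTC (0.05% final) served as growth indicator. Growth was read by absorbance at 600 nm after 24 h at 37 °C. MIC was the lowest concentration with no visible growth. Triplicate, with two growth controls.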

Klebsiella pneumoniae [5] = assay: Antibacterial activity against Klebsiella pneumoniae NCIMB 9111 after 24 hrs by broth microdilution method; settings: NCIMB 9111, 24 h; summary of the method: as §2
Enterococcus faecalis [6] = assay: Antibacterial activity against Enterococcus faecalis ATCC 29212 at 10 ug/disk after 24 hrs by agar diffusion method; settings: ATCC 29212, 24 h, read-out: IZ; summary of the method: as §1
Escherichia coli [7] = assay: Antibacterial activity against Escherichia coli ATCC 25922 at 10 ug/disk after 24 hrs by agar diffusion method; settings: ATCC 25922, 24 h, read-out: IZ
Bacillus subtilis [8] = assay: Antibacterial activity against Bacillus subtilis ATCC 6633 at 10 ug/disk after 24 hrs by agar diffusion method; settings: ATCC 6633, 24 h, read-out: IZ; summary of the method: as §1
Pseudomonas aeruginosa [9] = assay: Antibacterial activity against Pseudomonas aeruginosa ATCC 27853 after 24 hrs by broth microdilution method; settings: ATCC 27853, 24 h; summary of the method: as §2
Klebsiella pneumoniae [10] = assay: Antibacterial activity against Klebsiella pneumoniae NCIMB 9111 at 10 ug/disk after 24 hrs by agar diffusion method; settings: NCIMB 9111, 24 h, read-out: IZ; summary of the method: as §1
[11] = test system: Staphylococcus epidermidis; assay: Antibacterial activity against Staphylococcus epidermidis ATCC 12228 at 10 ug/disk after 24 hrs by agar diffusion method; settings: ATCC 12228, 24 h, read-out: IZ; summary of the method: as §1
Enterococcus faecalis [12] = assay: Antibacterial activity against Enterococcus faecalis ATCC 29212 after 24 hrs by broth microdilution method; settings: ATCC 29212, 24 h; summary of the method: as §2
Staphylococcus aureus [13] = assay: Antibacterial activity against Staphylococcus aureus ATCC 25923 after 24 hrs by broth microdilution method; settings: ATCC 25923, 24 h; summary of the method: as §2
Micrococcus luteus [14] = assay: Antibacterial activity against Micrococcus luteus ATCC 10240 after 24 hrs by broth microdilution method; settings: ATCC 10240, 24 h; summary of the method: as §2
Bacillus subtilis [15] = assay: Antibacterial activity against Bacillus subtilis ATCC 6633 after 24 hrs by broth microdilution method; settings: ATCC 6633, 24 h; summary of the method: as §2
[16] = test system: Staphylococcus epidermidis; assay: Antibacterial activity against Staphylococcus epidermidis ATCC 12228 after 24 hrs by broth microdilution method; settings: ATCC 12228, 24 h; summary of the method: as §2
Candida albicans [17] = assay: Antifungal activity against Candida albicans ATCC 24433 after 48 hrs by broth microdilution method
Summary of the method: (§3)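 Broth microdilution (NCCLS) in Sabouraud dextrose broth, 2×10^5 CFU/ml per well. Compounds in 1% DMSO were two-fold serially diluted over 62.5–1000, with 0.05% final triphenyltetrazolium chloride as growth indicator. Plates were incubated 48 h at 26 °C and growth read by absorbance at 600 nm. MIC is the lowest concentration without visible growth. Triplicate, with two growth controls.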

Candida albicans [18] = assay: Antifungal activity against Candida albicans ATCC 10259 after 48 hrs by broth microdilution method; summary of the method: as §3
Klebsiella pneumoniae [19] = assay: Antibacterial activity against Klebsiella pneumoniae NCIMB 9111 at 20 ug/disk after 24 hrs by agar diffusion method; settings: NCIMB 9111, 24 h, read-out: IZ
Summary of the method: (§4)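 Disc diffusion on 4-mm Mueller-Hinton agar, inoculated from 24 h MHB cultures (37 °C) diluted to 2×10^6 CFU/ml to give semiconfluent growth. 6-mm discs were impregnated with 1 mg/ml DMSO stock solutions. Plates were incubated 24 h at 37 °C and inhibition zone diameters measured in mm. DMSO solvent control; triplicate, averaged.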

[20] = test system: Staphylococcus epidermidis; assay: Antibacterial activity against Staphylococcus epidermidis ATCC 12228 at 20 ug/disk after 24 hrs by agar diffusion method; settings: ATCC 12228, 24 h, read-out: IZ; summary of the method: as §4
Micrococcus luteus [21] = assay: Antibacterial activity against Micrococcus luteus ATCC 10240 at 20 ug/disk after 24 hrs by agar diffusion method; settings: ATCC 10240, 24 h, read-out: IZ; summary of the method: as §4
Candida albicans [22] = assay: Antifungal activity against Candida albicans ATCC 10259 at 20 ug/disk after 72 hrs by agar diffusion method; settings: ATCC 10259, 72 h, read-out: IZ
Summary of the method: (§5)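 Candida albicans grown 24 h at 25 °C in Sabouraud dextrose broth and diluted to 1×10^8 CFU/ml. This inoculum was spread on 4-mm Sabouraud dextrose agar. 6-mm discs were impregnated with 1 mg/ml DMSO stock solutions and incubated 72 h at 26 °C. Inhibition zone diameters measured in mm; DMSO control; triplicate, averaged.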

Candida albicans [23] = assay: Antifungal activity against Candida albicans ATCC 24433 at 20 ug/disk after 72 hrs by agar diffusion method; settings: ATCC 24433, 72 h, read-out: IZ; summary of the method: as §5
Staphylococcus aureus [24] = assay: Antibacterial activity against Staphylococcus aureus ATCC 25923 at 20 ug/disk after 24 hrs by agar diffusion method; settings: ATCC 25923, 24 h, read-out: IZ; summary of the method: as §4
Escherichia coli [25] = assay: Antibacterial activity against Escherichia coli ATCC 25922 at 20 ug/disk after 24 hrs by agar diffusion method; settings: ATCC 25922, 24 h, read-out: IZ; summary of the method: as §4
Enterococcus faecalis [26] = assay: Antibacterial activity against Enterococcus faecalis ATCC 29212 at 20 ug/disk after 24 hrs by agar diffusion method; settings: ATCC 29212, 24 h, read-out: IZ; summary of the method: as §4
Pseudomonas aeruginosa [27] = assay: Antibacterial activity against Pseudomonas aeruginosa ATCC 27853 at 20 ug/disk after 24 hrs by agar diffusion method; settings: ATCC 27853, 24 h, read-out: IZ; summary of the method: as §4
Bacillus subtilis [28] = assay: Antibacterial activity against Bacillus subtilis ATCC 6633 at 20 ug/disk after 24 hrs by agar diffusion method; settings: ATCC 6633, 24 h, read-out: IZ; summary of the method: as §4

Compound | zone of inhibition at 10 µg/disc (Staphylococcus aureus [2]) | zone of inhibition at 10 µg/disc (Micrococcus luteus [3]) | MBC (Escherichia coli [4]) | MIC (Escherichia coli [4]) | MBC (Klebsiella pneumoniae [5]) | MIC (Klebsiella pneumoniae [5]) | zone of inhibition at 10 µg/disc (Enterococcus faecalis [6]) | zone of inhibition at 10 µg/disc (Escherichia coli [7]) | zone of inhibition at 10 µg/disc (Bacillus subtilis [8]) | MBC (Pseudomonas aeruginosa [9]) | MIC (Pseudomonas aeruginosa [9]) | zone of inhibition at 10 µg/disc (Klebsiella pneumoniae [10]) | zone of inhibition at 10 µg/disc [11] | MBC (Enterococcus faecalis [12]) | MIC (Enterococcus faecalis [12]) | MBC (Staphylococcus aureus [13]) | MBC (Micrococcus luteus [14]) | MIC (Micrococcus luteus [14]) | MBC (Bacillus subtilis [15]) | MIC (Bacillus subtilis [15]) | further results
NCC[C@H](O)C(=O)N[C@@H]1C[C@H](N)[C@@H](O[C@H]2O[C@H](CN)[C@@H](O)[C@H](O)[C@H]2O)[C@H](O)[C@H]1O[C@H]1O[C@H](CO)[C@@H](O)[C@H](N)[C@H]1O [AMIKACIN] | 25 mm | 31 mm | 6 µM (≈ 3.51 µg/mL) | 3 µM (≈ 1.76 µg/mL) | 9 µM (≈ 5.27 µg/mL) | 3 µM (≈ 1.76 µg/mL) | 23 mm | 30 mm | 32 mm | 12 µM (≈ 7.03 µg/mL) | 6 µM (≈ 3.51 µg/mL) | 25 mm | 33 mm | – | – | – | – | – | – | – | zone of inhibition at 10 µg/disc (Pseudomonas aeruginosa [1]): 30 mm
CC1(C)S[C@@H]2[C@H](NC(=O)[C@H](N)c3ccccc3)C(=O)N2[C@H]1C(=O)O [AMPICILLIN] | 26 mm | 33 mm | 22 µM (≈ 7.69 µg/mL) | 11 µM (≈ 3.84 µg/mL) | 33 µM (≈ 11.5 µg/mL) | 11 µM (≈ 3.84 µg/mL) | 16 mm | 18 mm | 15 mm | 46 µM (≈ 16.1 µg/mL) | 23 µM (≈ 8.04 µg/mL) | 23 mm | 12 mm | 6 µM (≈ 2.1 µg/mL) | 3 µM (≈ 1.05 µg/mL) | 4 µM (≈ 1.4 µg/mL) | 2 µM (≈ 0.699 µg/mL) | 1 µM (≈ 0.349 µg/mL) | 10 µM (≈ 3.49 µg/mL) | 5 µM (≈ 1.75 µg/mL) | MBC [16]: 6 µM (≈ 2.1 µg/mL); MIC [16]: 3 µM (≈ 1.05 µg/mL)
NYSTATIN | – | – | – | – | – | – | – | – | – | – | – | – | – | – | – | – | – | – | – | – | MFC (Candida albicans [17]): 60 µM; MIC (Candida albicans [17]): 30 µM; MFC (Candida albicans [18]): 140 µM; MIC (Candida albicans [18]): 70 µM
O=C(N[C@@H](Cc1ccccc1)C(=O)O)OCc1ccccc1 | – | – | > 3340 µM | 3340 µM (≈ 1000 µg/mL) | > 3340 µM | 3340 µM (≈ 1000 µg/mL) | – | – | – | > 3340 µM | > 3340 µM | – | – | > 3340 µM | > 3340 µM | > 3340 µM | > 3340 µM | 3340 µM (≈ 1000 µg/mL) | 3340 µM (≈ 1000 µg/mL) | 1670 µM (≈ 500 µg/mL) | zone of inhibition at 20 µg/disc (Klebsiella pneumoniae [19]): 0 mm; zone of inhibition at 20 µg/disc [20]: 8 mm; zone of inhibition at 20 µg/disc (Micrococcus luteus [21]): 0 mm; MIC (Staphylococcus aureus [13]): 3340 µM (≈ 1000 µg/mL); MFC (Candida albicans [17]; ATCC 24433, 48 h): 1660 µM (≈ 497 µg/mL); MIC (Candida albicans [17]; ATCC 24433, 48 h): 830 µM (≈ 248 µg/mL); zone of inhibition at 20 µg/disc (Candida albicans [22]): 0 mm; zone of inhibition at 20 µg/disc (Candida albicans [23]): 0 mm; MFC (Candida albicans [18]; ATCC 10259, 48 h): 1660 µM (≈ 497 µg/mL); MIC (Candida albicans [18]; ATCC 10259, 48 h): 830 µM (≈ 248 µg/mL); zone of inhibition at 20 µg/disc (Staphylococcus aureus [24]): 0 mm; zone of inhibition at 20 µg/disc (Escherichia coli [25]): 0 mm; MBC [16]: > 3340 µM; MIC [16]: 3340 µM (≈ 1000 µg/mL); zone of inhibition at 20 µg/disc (Enterococcus faecalis [26]): 0 mm; zone of inhibition at 20 µg/disc (Pseudomonas aeruginosa [27]): 0 mm; zone of inhibition at 20 µg/disc (Bacillus subtilis [28]): 0 mm
